We go through one compound from ChEMBL document CHEMBL1121659 (J Med Chem, 1981).

By Kp is commonly meant tissue or fluid exposure divided by exposure in the circulation. The term half-life denotes the time needed for the level to fall by half in the phase considered. Low readings indicate fast loss, high ones slow loss.

Data set [1] can be described thus: Compound was evaluated for the tissue levels after 1 hour of administration of 5 mg/kg through intravenous route, the given data is tissue/plasma ratios heart. It counts as ADME, organism-based. More on the design: dose 5 mg/kg, route intravenous. The essentials:
(§1)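 Anesthetized male Wistar rats received [14C] compound 5 mg/kg by slow jugular infusion in propylene glycol–0.1 N NaOH (1:1). Tissues were taken at 1 h, four per group, rinsed, blotted and weighed. Fat, muscle and red cells were combusted directly, other organs after EtOH homogenization. Tissue/plasma 14C ratios were computed.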

A short description of data set [2]: Compound was evaluated for the tissue levels after 1 hour of administration of 5 mg/kg through intravenous route, the given data is tissue/plasma ratios lungs. More on the design: dose 5 mg/kg, route intravenous. It counts as ADME, organism-based. The essentials:
as §1

A short description of data set [3]: Compound was evaluated for the average plasma levels at 24 hours, after administration of intraperitoneal route. It counts as ADME. Conditions: ip, read-out: Plasma level. The essentials:
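Male Wistar rats were given [14C] compound 5 mg/kg ip in propylene glycol (2 mL/kg). Blood was taken by cardiac puncture under ether at 1, 2, 3, 5 and 7 days, six rats per time point. Plasma 14C was counted to give the β-phase elimination half-life and plasma levels.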

A short description of data set [4]: Compound was evaluated for the cumulative excretion rate in rats at the dose 10 mg/kg, intraperitoneally for 18 days through feces. The arrangement: dose 10 mg/kg, route intraperitoneal. The following applies: rat, faeces, ip, read-out: Excretion. Type of data set: ADME, organism-based. Summed up: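 Four male Wistar rats were dosed with [14C] compound at 10 mg/kg ip in propylene glycol (5 mL/kg). Urine and feces were collected at 3-day intervals for 18 days. Fecal EtOH homogenates were combusted and counted. Daily fecal rate for the 0–3 day interval was corrected for gastrointestinal transit time (about 18 h).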

The nature of data set [5]: Compound was evaluated for the biological half life of elimination in feces. Type of data set: ADME, tissue-based. Conditions: faeces.
Data set [6] can be described thus: Compound was evaluated for the average plasma levels at 24 hours, after administration of intravenous route. Type of data set: ADME. Conditions: read-out: Plasma level. The essentials: (§2)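 Male Wistar rats under pentobarbital (25 mg/kg ip) received [14C] compound 5 mg/kg iv in propylene glycol–0.1 N NaOH (1:1). Dosing was by jugular infusion, or by tail vein for later time points.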

Data set [7] has as its system Mus musculus. The data set is described as follows: Time to first twitch in intravenous pentylenetetrazole test in mice at 100 mg/kg for 48 hr time of test. It counts as functional. Summed up:
(§3)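 Carworth Farm No. 1 mice (average 20 g) were dosed ip. At set times afterwards, 0.5% pentylenetetrazol in heparinized saline was infused into the tail vein at 0.34 mL/min. Time to first twitch was recorded in individual mice, with observation to 240 s.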

The subject of data set [8] is Mus musculus. The data set is described as follows: Time to first twitch in intravenous pentylenetetrazole test in mice at 100 mg/kg for 72 hr time of test. It counts as functional. The essentials:
as §3

Data set [9] can be described thus: Compound was evaluated for the plasma biological half life in the Swiss webster mouse when administered at the […]. It counts as ADME, organism-based. Summed up:
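Swiss Webster mice (20–30 g) received [14C] compound 10 mg/kg ip. Four animals were killed at each of 12, 18, 24, 36, 48 and 72 h. Radioactivity was measured in plasma and brain, and the plasma elimination half-life was derived from these levels.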

Data set [10] has as its system Mus musculus. The data set is described as follows: Time to first twitch in intravenous pentylenetetrazole test in mice at 300 mg/kg for 48 hr time of test. Type of data set: functional. The essentials: as §3
Data set [11] concerns Mus musculus. Briefly: Time to first twitch in intravenous pentylenetetrazole test in mice at 100 mg/kg for 30 h time of test. It counts as functional. Summed up: as §3
In data set [12] the test system is Mus musculus. The data set is described as follows: Time to first twitch in intravenous pentylenetetrazole test in mice at 300 mg/kg for 72 h time of test. Type of data set: functional. Summed up:
as §3

Data set [13] can be described thus: Compound was evaluated for the tissue levels after 1 hour of administration of 5 mg/kg through intravenous route, the given data is tissue/plasma ratios red cells. More on the design: dose 5 mg/kg, route intravenous. It counts as ADME, organism-based. The essentials: as §1
Data set [14] deals with Mus musculus. The data set is described as follows: Compound was evaluated for the neurotoxicity after intraperitoneal administration at 48 hours. Type of data set: organism-based. The following applies: in vivo, ip. Summed up: (§4)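 Rotarod ataxia test in Carworth Farm No. 1 mice, run by the ADD program. Dosed ip in aqueous 30% PEG 400. Neurological deficit scored at 24 and 48 h after doses up to 1000 mg/kg.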

The subject of data set [15] is Mus musculus. The data set is described as follows: Compound was evaluated for the neurotoxicity after intraperitoneal administration at 24 hours. Type of data set: organism-based. The following applies: in vivo, ip. Summed up:
as §4

The nature of data set [16]: Compound was evaluated for the biological half life in rats after a dose of 5 mg/kg given intravenous route. Type of data set: ADME, organism-based. The arrangement: dose 5 mg/kg, route intravenous. Conditions: rat, in vivo. The essentials:
as §2

A short description of data set [17]: Compound at the dose 10 mg/kg administered intraperitoneally was evaluated for the excretion rate in rats in 7 days through feces. Type of data set: ADME, organism-based. The arrangement: dose 10 mg/kg, route intraperitoneal. The following applies: rat, faeces, ip, read-out: Excretion. The essentials:
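Male Wistar rats (150–330 g) in individual metabolic cages received [14C] compound 10 mg/kg ip in propylene glycol (5 mL/kg), n=4. Urine and feces were collected for 7 days. Urine was diluted with EtOH and counted directly. Fecal EtOH homogenates were dried, combusted and counted as trapped 14CO2.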

As for `O=C1NC(=O)C(c2ccc(C(F)(F)F)cc2)(c2ccc(C(F)(F)F)cc2)N1`, the Kp at 1 h in [1] is 0.66; in data set [2], 0.62; in data set [13] it was 0.12. Also, the results for the concentration at 24 h in data set [3] and in data set [6] were 11000 ng/mL and 9400 ng/mL, respectively. In addition, in data set [4], the dose excreted at 432 h was 94%. Also, the half-life in data set [5] was 93.6 h; in data set [9], 115 h; in data set [16], 66.7 h. For the same compound, the Time turned out to be 24.3 s with Mus musculus [7]; 27.1 s in the data set with Mus musculus [8]; 32.4 s in the data set on Mus musculus [10]; 23.1 s in the data set on Mus musculus [11]; 24.9 s with Mus musculus [12]. In addition, the Toxic dose was determined as 1000 mg/kg with Mus musculus [14] and 750 mg/kg in the data set with Mus musculus [15]. Further, the dose excreted at 168 h in data set [17] amounted to 67%.
